Screening data from PubChem BioAssay.
ARFGAP1 inhibitor: inhibits rat ARF GTPase activating protein 1 | hit rate 0.26% among 360,000 | AID 651572 | Arfgap1-stimulated ARF1 GTP hydrolysis, GDP FP detection | Q62848 | inhibition, % at 16.5 µM;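 active means inhibition above a per-plate limit, mean inhibition of low control wells plus 3 SD, cut at about 25% in these data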;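 further: 0% = DMSO wells with enzyme and 100% = wells lacking Arfgap1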
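Assay system: purified rat His6-Arfgap1 residues 1-136 (GAP domain); Reagent: human Δ17 ARF1 bound to GTP; Dosing: 16.5 µM single point, 1.26% DMSO; Times: GTP hydrolysis reaction 2 h at 25 °C; Signal: FP, GDP Alexa 633 tracer displaced from anti-GDP antibody, 620/688 nm; Measure: % inhibition from polarization.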
PLCg1 inh: inhibitors of human phospholipase C gamma1; inhibition, % at 12.2 µM; P19174; hit rate 0.84% among 370,000; purified PLC-gamma1, fluorogenic substrate, fluorescence; in the data active means inhibition above about 9.5%
HGIII-sPLA2 inh: Blocks human group III sPLA2 activity; Q9NZ20; QFRET BODIPY PC-A2 liposome hydrolysis, fluorescence; inhibition, % at 12.2 µM; hit rate 0.56% among 370,000; AID 743126;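 active means inhibition above mean plus 3 SD of compounds lying within the high and low control bounds, cut at about 19% in these data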;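 further: 0% = median of test compound wells and 100% = no enzyme DMSO wells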
Target sequence (Q9NZ20 whole entry, looked up): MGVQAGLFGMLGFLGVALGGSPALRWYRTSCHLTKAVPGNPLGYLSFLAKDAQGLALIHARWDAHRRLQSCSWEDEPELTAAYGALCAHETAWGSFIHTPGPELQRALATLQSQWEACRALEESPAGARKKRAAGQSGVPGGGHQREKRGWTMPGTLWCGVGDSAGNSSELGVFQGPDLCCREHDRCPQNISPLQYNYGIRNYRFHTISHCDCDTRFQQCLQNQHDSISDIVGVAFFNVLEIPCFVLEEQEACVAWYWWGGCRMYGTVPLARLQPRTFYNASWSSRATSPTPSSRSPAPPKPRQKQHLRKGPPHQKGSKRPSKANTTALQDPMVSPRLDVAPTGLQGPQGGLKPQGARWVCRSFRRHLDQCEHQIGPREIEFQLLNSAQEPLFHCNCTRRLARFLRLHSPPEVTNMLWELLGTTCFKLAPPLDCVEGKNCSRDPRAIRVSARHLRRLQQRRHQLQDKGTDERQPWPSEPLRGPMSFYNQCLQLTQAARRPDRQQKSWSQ
PLCb3 inh: inhibitors of human phospholipase C beta3; Q01970; Purified PLC-beta3, fluorogenic substrate, fluorescence; inhibition, % at 12.2 µM; hit rate 0.18% among 370,000; AID 720704; in the data active means inhibition above about 11%;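 further: 0% = median of compound wells on plate and 100% = full blocker control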
ASAP1 GAP inh: blocks human ASAP1-stimulated Arf1 GTP hydrolysis. hit rate 0.19% among 360,000. inhibition, % at 16.5 µM. GDP FP detection; in the data active means inhibition above about 25%;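 further: 0% = vehicle with enzyme and substrate and 100% = no enzyme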
ASAP1 inh confirm: ASAP1 inhibition confirmed; hit rate 37% among 620; inhibition, % at 16.5 µM; ASAP1-stimulated Arf1 GTPase, GDP fluorescence polarization; AID 624431; shares compounds with ASAP1 GAP inh;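 active means mean inhibition over triplicates exceeds the hit threshold derived for the earlier primary screening run, cut at about 25% in these data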
Starred values were filed as active, the others as inactive; · = not tested or not shown. Hits are enriched below; roughly 1.9% of the tested compounds scored in any of these assays.

SMILES | ARFGAP1 inhibitor | PLCg1 inh | HGIII-sPLA2 inh | PLCb3 inh | ASAP1 GAP inh | ASAP1 inh confirm
CC1=NN(c2ccccc2)C(=O)C1N=Nc1cccc(O)c1 (stereo not given) | -2 | 0 | -20 | -2 | 29* | 10
CN(C)c1ccc(/C=C/c2ccc3c4ccccc4ccc3[n+]2-c2ccccc2)cc1 | 123* | -33 | 44* | -54 | 86* | 95*
O=[N+]([O-])c1ccccc1OCCOc1ccccc1[N+](=O)[O-] | 35* | 1 | 6 | -4 | 81* | 102*
Cc1ccccc1NC1=C/C(=N\S(=O)(=O)c2cccs2)c2ccccc2C1=O | 18 | 4 | -11 | 4 | 25* | 6
O=C(C(=O)N1CCC(CNC(=O)C2COc3ccccc3O2)CC1)c1cccs1 (stereo not given) | 1 | 1 | 8 | -3 | 1 | ·
C=CCN=C1NC(c2ccccc2C(F)(F)F)C(C(=O)OC)=C(C)N1Cc1ccc(C(F)(F)F)cc1 (stereo not given) | 3 | -1 | -8 | -2 | 11 | ·
C[C@@H](CO)N(Cc1cn(Cc2ccccc2)nn1)S(=O)(=O)c1ccc(F)cc1Br | · | 2 | 9 | -1 | · | ·
O=C(COC(=O)c1ccc2c(c1)C(=O)N(c1cccc3ncccc13)C2=O)c1ccc(Cl)cc1 | 4 | 0 | 3 | -1 | 145* | 177*
NC(Cc1ccc(C(F)(F)F)cc1)c1csc(Nc2ccc(C(=O)NCc3ccco3)cn2)n1 (stereo not given) | 12 | -32 | 8 | -44 | 28* | 13
COC(=O)[C@]12C[C@H](CC(=O)NCc3cccs3)C(=O)N(CCC3=CCCCC3)C1=C[C@H](C(C)C)O[C@@H]2C1CC1 | · | -1 | -6 | 0 | · | ·
O=C1OC(Nc2ncccn2)c2ccccc21 (stereo not given) | 11 | 3 | -3 | 2 | -8 | ·
O=C(NC1CCCCN(Cc2ccc(OC(F)(F)F)cc2)C1=O)c1ccc(F)c(F)c1 (stereo not given) | · | 1 | 1 | -1 | · | ·
COC(=O)C1CN(Cc2ccc(F)cc2)CCS(=O)(=O)N1Cc1cn(Cc2ccccc2)nn1 (stereo not given) | · | 3 | -7 | 1 | · | ·
COP(=O)(OC)c1ccc(NCc2cc(O)ccc2O)cc1 | -11 | -6 | -1 | -3 | 0 | ·
Cc1nc2nc[nH]n2c(=O)c1NS(C)(=O)=O | 1 | 8 | 2 | 4 | 26* | 4
C[C@H](O)[C@@H]1CN2CCc3c([nH]c4c(-c5ccccc5)cccc34)[C@@H]2C[C@@H]1N(C)C(=S)Nc1ccc(C#N)cc1 | · | -199 | 1 | -287 | · | ·
CCCCNS(=O)(=O)/C=C/c1ccc(F)cc1CNC(=O)OC(C)(C)C | · | 2 | -6 | 1 | · | ·
Cc1cc(OCC(=O)Nc2ccc3oc(-c4ccncc4)nc3c2)ccc1Cl | 14 | -2 | 7 | -5 | 28* | 131*
COc1ccc(CN(C)C(C#Cc2ccccc2)Cc2ccccc2)c(OC)c1 (stereo not given) | · | 1 | 2 | -5 | · | ·
S=C(NCC1CCCCC1)Nc1ccc(Oc2ccccc2)cc1 | -16 | 1 | 3 | 2 | 2 | ·
COc1cccc2sc3cc(C#Cc4ccccn4)ccc3c(=O)c12 | 3 | -200 | 7 | -289 | 1 | ·
CC1CCCC(C)N1C(=O)COC(=O)CCC(=O)c1ccc(F)cc1 (stereo not given) | -4 | -1 | -6 | 1 | 29* | 2
CCCCCCCCN1C(=O)[C@@H](CC(=O)NCCC(C)C)C[C@@]2(C(=O)OC)C1=C[C@H](COCc1ccccc1)O[C@@H]2C | · | -4 | -15 | 0 | · | ·
COc1cc2sc3ccc(C#Cc4ccccn4)cc3c(=O)c2cc1OC | 12 | -34 | -2 | -64 | 31* | 28*
CCOc1ccc(C(=O)NC(C(=O)NCC2CCCO2)C(C)C)cc1 (stereo not given) | -5 | -3 | 3 | -9 | 4 | ·
CC(=O)c1cccc(NC(=O)CSc2ccc(-c3ccc4c(c3)OCO4)nn2)c1 | -3 | 0 | -1 | -2 | 25* | 54*
COc1ccc(NC(=O)c2cc3c(-c4ccc(OC)c(OC)c4)nn(C)c3s2)cc1OC | 5 | -8 | -6 | -14 | 32* | 58*
CCOc1cc(C2CC(=O)N3CN(C4CCCCC4)CSC3=C2C#N)ccc1O (stereo not given) | -15 | -9 | -7 | -12 | 26* | 3
Cc1cccc(NC(=O)Nc2c(-c3ccc(C(F)(F)F)cc3)nc3ncccn23)c1 | · | -46 | -1 | -53 | · | ·
